Tests used:
[1] = tested on: HT-29; assay: Cytotoxicity against human HT-29 cells after 72 hrs by MTT assay; type: functional, cell-based; conditions: HT-29, 72 h
How it was run: (§1)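 Cells suspended in MEM medium, plated and incubated 24 h at 37 °C in 5% CO₂, then exposed to compounds at indicated final concentrations for 72 h. IC₅₀ from averages of three determinations, relative to DMSO vehicle control.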

[2] = tested on: MDA-MB-231; assay: Cytotoxicity against human MDA-MB-231 cells after 72 hrs by MTT assay; type: functional, cell-based; conditions: MDA-MB-231, 72 h; how it was run: as §1
[3] = Cytotoxicity against human MKN45 cells after 72 hrs by MTT assay; type: functional, cell-based; conditions: MKN-45, 72 h; how it was run: as §1
[4] = Cytotoxicity against human H460 cells after 72 hrs by MTT assay; type: functional, cell-based; conditions: NCI-H460, 72 h; how it was run: as §1
[5] = target: RAF proto-oncogene serine/threonine-protein kinase (Homo sapiens, UniProt P04049); assay: Inhibition of C-Raf (unknown origin) using poly (Glu, Tyr) 4:1 substrate incubated for 30 mins by HTRF assay
How it was run: (§2)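 Compounds in 1% DMSO, blank DMSO as negative control. Reaction started with purified tyrosine kinase, 30 min at 25 °C, stopped with Streptavidin-XL665 and Tk antibody cryptate; read at […] and 615 nm.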

[6] = target: Vascular endothelial growth factor receptor 2 (Homo sapiens, UniProt P35968); assay: Inhibition of KDR (unknown origin) using poly (Glu, Tyr) 4:1 substrate incubated for 30 mins by HTRF assay
[7] = target: Serine/threonine-protein kinase mTOR (Homo sapiens, UniProt P42345); assay: Inhibition of mTOR (unknown origin) using poly (Glu, Tyr) 4:1 substrate incubated for 30 mins by HTRF assay; how it was run: as §2
[8] = target: Serine/threonine-protein kinase B-raf (Homo sapiens, UniProt P15056); assay: Inhibition of B-Raf (unknown origin) using poly (Glu, Tyr) 4:1 substrate incubated for 30 mins by HTRF assay
[9] = target: Mast/stem cell growth factor receptor Kit (Homo sapiens, UniProt P10721); assay: Inhibition of KIT (unknown origin) using poly (Glu, Tyr) 4:1 substrate incubated for 30 mins by HTRF assay; how it was run: as §2
[10] = target: T1, Receptor-type tyrosine-protein kinase FLT3 (Homo sapiens, UniProt P36888); assay: Inhibition of FLT3 (unknown origin) using poly (Glu, Tyr) 4:1 substrate incubated for 30 mins by HTRF assay; how it was run: as §2
T1 sequence (P36888 whole entry): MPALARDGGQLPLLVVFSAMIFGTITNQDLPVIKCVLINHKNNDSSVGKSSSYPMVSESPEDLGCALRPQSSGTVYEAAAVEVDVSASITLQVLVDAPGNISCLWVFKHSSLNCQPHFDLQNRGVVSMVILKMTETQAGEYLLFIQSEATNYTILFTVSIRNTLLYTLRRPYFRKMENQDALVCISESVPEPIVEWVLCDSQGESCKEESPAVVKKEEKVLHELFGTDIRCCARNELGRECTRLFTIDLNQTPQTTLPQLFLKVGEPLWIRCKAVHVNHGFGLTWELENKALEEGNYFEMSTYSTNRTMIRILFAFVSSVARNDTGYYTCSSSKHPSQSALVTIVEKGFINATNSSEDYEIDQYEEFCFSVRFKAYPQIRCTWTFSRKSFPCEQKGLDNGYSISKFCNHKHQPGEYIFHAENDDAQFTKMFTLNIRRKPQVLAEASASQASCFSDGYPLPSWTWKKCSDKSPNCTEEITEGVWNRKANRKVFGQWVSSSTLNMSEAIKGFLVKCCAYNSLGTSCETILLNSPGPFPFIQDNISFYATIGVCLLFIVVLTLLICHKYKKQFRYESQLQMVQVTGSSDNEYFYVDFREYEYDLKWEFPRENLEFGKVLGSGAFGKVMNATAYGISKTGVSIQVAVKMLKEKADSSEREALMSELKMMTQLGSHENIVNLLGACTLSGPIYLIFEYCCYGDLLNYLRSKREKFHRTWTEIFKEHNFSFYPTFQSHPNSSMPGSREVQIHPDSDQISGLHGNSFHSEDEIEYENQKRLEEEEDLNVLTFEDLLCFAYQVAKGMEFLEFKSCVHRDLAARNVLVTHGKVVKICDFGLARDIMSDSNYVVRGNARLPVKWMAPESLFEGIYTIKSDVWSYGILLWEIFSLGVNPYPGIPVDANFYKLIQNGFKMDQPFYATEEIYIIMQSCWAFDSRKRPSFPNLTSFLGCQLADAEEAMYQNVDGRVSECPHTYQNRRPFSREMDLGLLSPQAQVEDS

[11] = target: Phosphatidylinositol 4,5-bisphosphate 3-kinase catalytic subunit alpha isoform (Homo sapiens, UniProt P42336); assay: Inhibition of PI3Kalpha (unknown origin) using poly (Glu, Tyr) 4:1 substrate incubated for 30 mins by HTRF assay
[12] = target: Platelet-derived growth factor receptor beta (Homo sapiens, UniProt P09619); assay: Inhibition of PDGFRbeta (unknown origin) using poly (Glu, Tyr) 4:1 substrate incubated for 30 mins by HTRF assay; how it was run: as §2
[13] = tested on: HT-29; assay: Induction of apoptosis in human HT-29 cells assessed as increase in PARP cleavage at 5 uM pre-treated for 48 hrs by Western blot method relative to beta-actin expression; type: functional
How it was run: (§3)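 HT-29 cells (about 1 × 10⁷) treated 48 h with vehicle or 1 or 5 µM compound; lysates prepared with lysis buffer plus protease inhibitor cocktail and sonicated. Equal total protein run on 10% SDS-PAGE, transferred to PVDF, probed with primary and HRP secondary antibodies. Cleaved PARP to β-actin ratio expressed relative to control.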

[14] = tested on: HT-29; assay: Induction of apoptosis in human HT-29 cells assessed as increase in PARP cleavage pre-treated for 48 hrs by Western blot method; type: functional, cell-based; how it was run: as §3
[15] = target: Vascular endothelial growth factor receptor (Homo sapiens, UniProt P17948+P35916+P35968); assay: Inhibition of VEGFR (unknown origin) using poly (Glu, Tyr) 4:1 substrate incubated for 30 mins by HTRF assay; type: protein assay
[16] = target: Epidermal growth factor receptor (Homo sapiens, UniProt P00533); assay: Inhibition of EGFR (unknown origin) using poly (Glu, Tyr) 4:1 substrate incubated for 30 mins by HTRF assay
[17] = tested on: HT-29; assay: Induction of apoptosis in human HT-29 cells assessed as increase in PARP cleavage at 1 uM pre-treated for 48 hrs by Western blot method relative to beta-actin expression; type: functional; how it was run: as §3

Sequence of Vascular endothelial growth factor receptor 2 (P35968 whole entry): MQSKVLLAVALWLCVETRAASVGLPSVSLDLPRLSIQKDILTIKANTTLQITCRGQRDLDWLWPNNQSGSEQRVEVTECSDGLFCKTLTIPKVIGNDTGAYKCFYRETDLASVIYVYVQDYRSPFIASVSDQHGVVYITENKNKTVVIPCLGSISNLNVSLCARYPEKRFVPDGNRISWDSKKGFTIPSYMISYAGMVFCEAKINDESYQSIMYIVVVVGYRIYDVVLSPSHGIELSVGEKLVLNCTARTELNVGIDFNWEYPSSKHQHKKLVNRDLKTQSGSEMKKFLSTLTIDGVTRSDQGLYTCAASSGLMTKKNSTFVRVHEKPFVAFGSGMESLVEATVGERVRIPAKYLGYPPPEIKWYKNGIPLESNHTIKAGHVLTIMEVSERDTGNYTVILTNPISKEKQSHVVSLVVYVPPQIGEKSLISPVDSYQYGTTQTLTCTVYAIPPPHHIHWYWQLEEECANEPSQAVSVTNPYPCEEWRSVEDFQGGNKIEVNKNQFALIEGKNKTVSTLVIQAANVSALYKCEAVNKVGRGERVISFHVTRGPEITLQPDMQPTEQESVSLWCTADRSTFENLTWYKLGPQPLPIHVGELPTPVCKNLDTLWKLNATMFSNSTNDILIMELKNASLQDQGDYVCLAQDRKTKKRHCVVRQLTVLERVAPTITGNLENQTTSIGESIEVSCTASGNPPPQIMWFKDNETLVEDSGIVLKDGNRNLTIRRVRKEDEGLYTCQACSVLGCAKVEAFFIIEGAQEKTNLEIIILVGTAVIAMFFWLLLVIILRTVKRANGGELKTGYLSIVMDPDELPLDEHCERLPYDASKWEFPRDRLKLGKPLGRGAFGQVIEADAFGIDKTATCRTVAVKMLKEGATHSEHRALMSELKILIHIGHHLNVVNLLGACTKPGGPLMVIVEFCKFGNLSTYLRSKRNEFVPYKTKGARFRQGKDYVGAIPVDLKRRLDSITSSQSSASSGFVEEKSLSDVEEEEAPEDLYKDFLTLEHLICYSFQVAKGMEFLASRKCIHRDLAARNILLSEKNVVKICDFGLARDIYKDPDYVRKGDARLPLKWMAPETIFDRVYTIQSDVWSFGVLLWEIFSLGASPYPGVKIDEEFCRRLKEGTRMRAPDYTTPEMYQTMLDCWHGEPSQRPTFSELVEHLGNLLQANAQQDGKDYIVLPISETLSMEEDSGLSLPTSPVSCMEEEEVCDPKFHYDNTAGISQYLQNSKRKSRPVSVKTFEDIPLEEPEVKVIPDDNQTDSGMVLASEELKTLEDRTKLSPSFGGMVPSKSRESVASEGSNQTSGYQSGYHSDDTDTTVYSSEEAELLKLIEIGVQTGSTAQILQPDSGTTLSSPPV
Sequence of RAF proto-oncogene serine/threonine-protein kinase (P04049 whole entry): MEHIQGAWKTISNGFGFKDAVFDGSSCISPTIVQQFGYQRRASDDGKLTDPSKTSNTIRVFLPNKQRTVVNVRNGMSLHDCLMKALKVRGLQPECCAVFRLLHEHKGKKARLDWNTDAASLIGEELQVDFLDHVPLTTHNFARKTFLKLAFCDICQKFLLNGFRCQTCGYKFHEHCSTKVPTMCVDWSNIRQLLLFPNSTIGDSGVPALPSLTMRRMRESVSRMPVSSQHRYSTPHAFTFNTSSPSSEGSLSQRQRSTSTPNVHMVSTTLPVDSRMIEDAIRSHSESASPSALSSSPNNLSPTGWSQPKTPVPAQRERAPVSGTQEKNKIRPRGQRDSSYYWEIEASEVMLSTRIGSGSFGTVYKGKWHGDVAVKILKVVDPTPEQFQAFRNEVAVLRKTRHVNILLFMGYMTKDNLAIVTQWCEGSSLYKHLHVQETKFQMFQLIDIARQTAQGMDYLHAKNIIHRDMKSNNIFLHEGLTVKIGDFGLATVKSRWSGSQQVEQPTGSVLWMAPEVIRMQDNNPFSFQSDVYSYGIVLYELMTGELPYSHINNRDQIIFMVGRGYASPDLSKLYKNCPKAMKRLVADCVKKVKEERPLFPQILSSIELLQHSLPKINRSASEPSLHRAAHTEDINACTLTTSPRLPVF
Sequence of Serine/threonine-protein kinase B-raf (P15056 whole entry): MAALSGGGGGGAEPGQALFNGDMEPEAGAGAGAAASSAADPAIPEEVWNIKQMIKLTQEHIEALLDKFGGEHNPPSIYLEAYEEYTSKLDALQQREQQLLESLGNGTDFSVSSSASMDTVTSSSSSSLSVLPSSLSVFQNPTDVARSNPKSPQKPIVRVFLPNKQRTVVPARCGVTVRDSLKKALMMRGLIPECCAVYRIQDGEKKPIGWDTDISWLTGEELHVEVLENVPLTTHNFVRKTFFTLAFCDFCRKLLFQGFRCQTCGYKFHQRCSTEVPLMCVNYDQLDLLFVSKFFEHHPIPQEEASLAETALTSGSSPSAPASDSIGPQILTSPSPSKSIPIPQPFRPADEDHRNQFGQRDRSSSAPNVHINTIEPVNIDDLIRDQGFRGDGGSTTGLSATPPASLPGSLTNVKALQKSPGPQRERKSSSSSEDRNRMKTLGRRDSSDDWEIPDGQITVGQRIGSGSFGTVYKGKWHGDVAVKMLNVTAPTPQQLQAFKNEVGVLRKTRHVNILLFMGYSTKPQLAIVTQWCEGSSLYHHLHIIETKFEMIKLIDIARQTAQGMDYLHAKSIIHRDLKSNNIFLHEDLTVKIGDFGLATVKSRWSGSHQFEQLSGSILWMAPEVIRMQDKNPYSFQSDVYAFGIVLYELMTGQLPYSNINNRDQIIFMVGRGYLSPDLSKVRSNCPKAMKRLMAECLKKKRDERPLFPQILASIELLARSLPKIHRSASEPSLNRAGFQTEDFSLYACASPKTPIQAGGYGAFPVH
Sequence of Phosphatidylinositol 4,5-bisphosphate 3-kinase catalytic subunit alpha isoform (P42336 whole entry, canonical isoform): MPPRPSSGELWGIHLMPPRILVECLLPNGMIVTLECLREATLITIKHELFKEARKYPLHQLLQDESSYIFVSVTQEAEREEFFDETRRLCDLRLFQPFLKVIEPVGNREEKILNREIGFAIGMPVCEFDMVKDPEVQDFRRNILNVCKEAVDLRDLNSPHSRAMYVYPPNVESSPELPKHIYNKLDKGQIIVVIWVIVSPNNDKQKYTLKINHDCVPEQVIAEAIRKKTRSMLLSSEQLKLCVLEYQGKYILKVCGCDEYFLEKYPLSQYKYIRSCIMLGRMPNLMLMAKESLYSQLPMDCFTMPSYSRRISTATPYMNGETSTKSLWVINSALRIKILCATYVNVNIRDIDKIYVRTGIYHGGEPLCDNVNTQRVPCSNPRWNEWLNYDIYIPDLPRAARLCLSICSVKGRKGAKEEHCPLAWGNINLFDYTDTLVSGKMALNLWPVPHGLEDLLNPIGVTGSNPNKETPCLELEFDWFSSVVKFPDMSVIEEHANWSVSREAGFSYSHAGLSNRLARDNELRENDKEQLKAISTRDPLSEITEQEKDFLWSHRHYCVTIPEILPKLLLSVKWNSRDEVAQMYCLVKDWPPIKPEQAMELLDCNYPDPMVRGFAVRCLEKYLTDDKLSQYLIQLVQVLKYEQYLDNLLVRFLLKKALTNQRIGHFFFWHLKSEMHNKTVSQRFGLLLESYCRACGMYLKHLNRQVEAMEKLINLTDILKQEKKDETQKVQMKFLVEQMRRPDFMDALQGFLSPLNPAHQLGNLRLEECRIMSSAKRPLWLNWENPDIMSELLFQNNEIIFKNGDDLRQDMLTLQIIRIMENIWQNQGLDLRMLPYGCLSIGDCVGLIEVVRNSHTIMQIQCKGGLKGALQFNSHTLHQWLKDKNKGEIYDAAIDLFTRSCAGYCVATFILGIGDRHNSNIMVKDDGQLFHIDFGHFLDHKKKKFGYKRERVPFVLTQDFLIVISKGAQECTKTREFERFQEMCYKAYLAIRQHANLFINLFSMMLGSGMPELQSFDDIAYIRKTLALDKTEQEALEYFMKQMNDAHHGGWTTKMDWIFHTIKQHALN
Sequence of Mast/stem cell growth factor receptor Kit (P10721 whole entry): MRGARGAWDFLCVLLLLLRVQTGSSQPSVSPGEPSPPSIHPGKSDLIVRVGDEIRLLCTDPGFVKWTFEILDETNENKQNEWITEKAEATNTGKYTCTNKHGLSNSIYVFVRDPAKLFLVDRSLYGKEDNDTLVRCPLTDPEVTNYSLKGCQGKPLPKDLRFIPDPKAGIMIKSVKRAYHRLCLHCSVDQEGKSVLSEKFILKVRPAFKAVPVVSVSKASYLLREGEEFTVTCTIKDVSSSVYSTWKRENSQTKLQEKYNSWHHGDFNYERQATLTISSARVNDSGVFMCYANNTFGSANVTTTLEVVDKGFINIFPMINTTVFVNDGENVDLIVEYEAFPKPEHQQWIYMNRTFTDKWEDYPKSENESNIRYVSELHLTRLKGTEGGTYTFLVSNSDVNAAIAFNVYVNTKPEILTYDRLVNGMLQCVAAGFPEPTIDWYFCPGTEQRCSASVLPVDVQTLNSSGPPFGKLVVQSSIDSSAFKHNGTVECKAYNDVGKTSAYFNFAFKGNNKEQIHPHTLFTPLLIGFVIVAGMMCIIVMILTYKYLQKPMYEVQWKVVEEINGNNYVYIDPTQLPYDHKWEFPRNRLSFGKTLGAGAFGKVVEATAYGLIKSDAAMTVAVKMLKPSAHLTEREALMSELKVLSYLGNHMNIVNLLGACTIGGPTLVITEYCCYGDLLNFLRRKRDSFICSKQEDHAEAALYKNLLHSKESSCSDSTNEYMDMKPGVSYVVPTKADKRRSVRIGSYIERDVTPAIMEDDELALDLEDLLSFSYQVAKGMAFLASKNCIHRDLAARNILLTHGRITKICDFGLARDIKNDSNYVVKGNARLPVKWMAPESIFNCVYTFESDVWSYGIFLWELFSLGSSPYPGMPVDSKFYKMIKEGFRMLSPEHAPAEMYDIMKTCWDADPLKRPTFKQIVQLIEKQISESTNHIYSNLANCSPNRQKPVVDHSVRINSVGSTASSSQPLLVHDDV

SMILES: CN(C)CCCNc1nc(-c2ccc(NC(=O)Nc3ccc(Cl)cc3Cl)cc2)nc2c(Cl)c(Cl)sc12
- IC50 [1]: 1320 nM
- IC50 [2]: 3490 nM
- IC50 [3]: 2560 nM
- IC50 [4]: 980 nM

SMILES: CN(C)CCCNc1nc(-c2ccc(NC(=O)Nc3ccccc3Cl)cc2)nc2ccsc12
- IC50 [1]: 390 nM
- IC50 [2]: 590 nM
- IC50 [3]: 690 nM
- IC50 [4]: 430 nM

SMILES: CN(C)CCNc1nc(-c2ccc(NC(=O)Nc3ccccc3)cc2)nc2ccsc12
- IC50 [1]: 620 nM
- IC50 [2]: 1310 nM
- IC50 [3]: 1120 nM
- IC50 [4]: 640 nM

SMILES: CCN(CC)CCCNc1nc(-c2ccc(NC(=O)Nc3ccc(Cl)cc3)cc2)nc2c(Cl)c(Cl)sc12
- IC50 [1]: 250 nM
- IC50 [2]: 660 nM
- IC50 [3]: 720 nM
- IC50 [4]: 270 nM

SMILES: CCN(CC)CCCNc1nc(-c2ccc(NC(=O)Nc3ccc(Cl)cc3)cc2)nc2ccsc12
- IC50 [5]: > 10000 nM
- IC50 [6]: > 10000 nM
- IC50 [7]: > 10000 nM
- IC50 [8]: > 10000 nM
- IC50 [1]: 58 nM
- IC50 [9]: 6100 nM
- IC50 [10]: 1000 nM
- IC50 [11]: 130 nM
- IC50 [12]: 5800 nM
- fold change (FC) [13]: 3.5
- Activity [14]: Dose-dependent effect
- IC50 [15]: > 10000 nM
- IC50 [16]: > 10000 nM
- IC50 [2]: 230 nM
- IC50 [3]: 180 nM
- fold change (FC) [17]: 2.5
- IC50 [4]: 81 nM

SMILES: CCN(CC)CCCNc1nc(-c2ccc(NC(=O)Nc3ccc(F)cc3)cc2)nc2c(Cl)c(Cl)sc12
- IC50 [1]: 350 nM
- IC50 [2]: 1630 nM
- IC50 [3]: 1700 nM
- IC50 [4]: 450 nM

SMILES: CCN(CC)CCNc1nc(-c2ccc(NC(=O)Nc3ccccc3Cl)cc2)nc2ccsc12
- IC50 [1]: 620 nM
- IC50 [2]: 680 nM
- IC50 [3]: 750 nM
- IC50 [4]: 320 nM

SMILES: CCN(CC)CCCNc1nc(-c2ccc(NC(=O)Nc3ccc(F)cc3)cc2)nc2ccsc12
- IC50 [1]: 340 nM
- IC50 [2]: 530 nM
- IC50 [3]: 470 nM
- IC50 [4]: 290 nM

SMILES: CN(C)CCCNc1nc(-c2ccc(NC(=O)Nc3ccc(Cl)cc3)cc2)nc2c(Cl)c(Cl)sc12
- IC50 [1]: 330 nM
- IC50 [2]: 1160 nM
- IC50 [3]: 1530 nM
- IC50 [4]: 230 nM

SMILES: CCN(CC)CCCNc1nc(-c2ccc(NC(=O)Nc3ccc(C)cc3)cc2)nc2ccsc12
- IC50 [1]: 1620 nM
- IC50 [2]: 1980 nM
- IC50 [3]: 1760 nM
- IC50 [4]: 1240 nM

SMILES: CCN(CC)CCCNc1nc(-c2ccc(NC(=O)Nc3ccccc3)cc2)nc2c(Cl)c(Cl)sc12
- IC50 [1]: 820 nM
- IC50 [2]: 1780 nM
- IC50 [3]: 1640 nM
- IC50 [4]: 850 nM

SMILES: CN(C)CCNc1nc(-c2ccc(NC(=O)Nc3ccc(Cl)cc3Cl)cc2)nc2c(Cl)c(Cl)sc12
- IC50 [1]: 1280 nM
- IC50 [2]: 3500 nM
- IC50 [3]: 3460 nM
- IC50 [4]: 1520 nM

SMILES: CN(C)CCNc1nc(-c2ccc(NC(=O)Nc3ccc(F)cc3)cc2)nc2c(Cl)c(Cl)sc12
- IC50 [1]: 890 nM
- IC50 [2]: 1240 nM
- IC50 [3]: 1350 nM
- IC50 [4]: 590 nM

SMILES: CCN(CC)CCCNc1nc(-c2ccc(NC(=O)Nc3ccccc3Cl)cc2)nc2ccsc12
- IC50 [1]: 340 nM
- IC50 [2]: 500 nM
- IC50 [3]: 390 nM
- IC50 [4]: 200 nM

SMILES: CCN(CC)CCNc1nc(-c2ccc(NC(=O)Nc3ccc(Cl)cc3Cl)cc2)nc2c(Cl)c(Cl)sc12
- IC50 [1]: 1140 nM
- IC50 [2]: 1920 nM
- IC50 [3]: 1770 nM
- IC50 [4]: 1300 nM

SMILES: CN(C)CCNc1nc(-c2ccc(NC(=O)Nc3ccccc3F)cc2)nc2ccsc12
- IC50 [1]: 510 nM
- IC50 [2]: 600 nM
- IC50 [3]: 530 nM
- IC50 [4]: 410 nM

SMILES: CCN(CC)CCNc1nc(-c2ccc(NC(=O)Nc3ccccc3F)cc2)nc2ccsc12
- IC50 [1]: 610 nM
- IC50 [2]: 580 nM
- IC50 [3]: 1040 nM
- IC50 [4]: 430 nM

SMILES: CCN(CC)CCCNc1nc(-c2ccc(NC(=O)Nc3ccccc3)cc2)nc2ccsc12
- IC50 [1]: 730 nM
- IC50 [2]: 1230 nM
- IC50 [3]: 980 nM
- IC50 [4]: 680 nM

SMILES: CN(C)CCNc1nc(-c2ccc(NC(=O)Nc3ccc(Cl)cc3)cc2)nc2c(Cl)c(Cl)sc12
- IC50 [1]: 460 nM
- IC50 [2]: 870 nM
- IC50 [3]: 910 nM
- IC50 [4]: 300 nM

SMILES: CN(C)CCNc1nc(-c2ccc(NC(=O)Nc3ccc(Cl)cc3Cl)cc2)nc2ccsc12
- IC50 [1]: 1320 nM
- IC50 [2]: 2450 nM
- IC50 [3]: 2360 nM
- IC50 [4]: 1650 nM

SMILES: CN(C)CCCNc1nc(-c2ccc(NC(=O)Nc3ccccc3F)cc2)nc2ccsc12
- IC50 [1]: 470 nM
- IC50 [2]: 660 nM
- IC50 [3]: 730 nM
- IC50 [4]: 530 nM

SMILES: CN(C)CCNc1nc(-c2ccc(NC(=O)Nc3ccc(F)cc3)cc2)nc2ccsc12
- IC50 [1]: 350 nM
- IC50 [2]: 540 nM
- IC50 [3]: 330 nM
- IC50 [4]: 390 nM

SMILES: CN(C)CCCNc1nc(-c2ccc(NC(=O)Nc3ccccc3Cl)cc2)nc2c(Cl)c(Cl)sc12
- IC50 [1]: 820 nM
- IC50 [2]: 1560 nM
- IC50 [3]: 1330 nM
- IC50 [4]: 490 nM

SMILES: CCN(CC)CCNc1nc(-c2ccc(NC(=O)Nc3ccc(Cl)cc3Cl)cc2)nc2ccsc12
- IC50 [1]: 1940 nM
- IC50 [2]: 2480 nM
- IC50 [3]: 1520 nM
- IC50 [4]: 1890 nM

From ChEMBL document CHEMBL3352345, “Design, synthesis and biological evaluation of novel thieno[3,2-d]pyrimidine derivatives containing diaryl urea moiety as potent antitumor agents” (Eur J Med Chem, 2014)
